Measurements gathered from unrelated publications.
Compare with care: the assays were run in different laboratories.
Target: Cyclin-dependent kinase-like 2 (CDKL2, Homo sapiens, UniProt Q92772)
One construct used (Q92772 1-493): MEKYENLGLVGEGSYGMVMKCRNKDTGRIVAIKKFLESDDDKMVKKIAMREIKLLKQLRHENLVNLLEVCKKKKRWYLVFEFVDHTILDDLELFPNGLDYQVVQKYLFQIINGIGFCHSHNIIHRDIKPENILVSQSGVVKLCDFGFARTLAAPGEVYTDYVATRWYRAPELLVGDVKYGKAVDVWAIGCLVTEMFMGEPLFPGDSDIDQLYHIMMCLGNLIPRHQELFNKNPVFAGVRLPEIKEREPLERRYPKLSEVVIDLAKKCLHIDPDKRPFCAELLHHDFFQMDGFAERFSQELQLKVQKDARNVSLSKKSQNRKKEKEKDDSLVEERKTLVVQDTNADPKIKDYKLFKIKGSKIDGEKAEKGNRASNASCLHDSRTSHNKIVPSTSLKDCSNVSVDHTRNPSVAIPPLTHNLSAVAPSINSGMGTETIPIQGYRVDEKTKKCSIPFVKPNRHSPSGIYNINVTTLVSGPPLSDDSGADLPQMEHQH

CS(=O)(=O)N1CCCC(NC(=O)[C@H](CCC2CCCCC2)NC(=O)c2ccc(CNc3ncnc4c3nnn4-c3ccccc3)cc2)C1 (stereo partly shown)  remaining binding (cell-free assay, competition with immobilised ligand; 0.1 µM): 100%
Cc1cnc(Nc2ccc(C(=O)N3CCC(N4CCCC4)CC3)cc2)nc1-c1cc2ccccc2s1  remaining binding (binding, competition with immobilised ligand; 1 µM): 12%
CN(C)c1nccc(-c2cnc3ncccn23)n1  remaining binding (binding; 1 µM): 100%
Cc1nc(C2CCN(C(=O)c3ccc(OC(F)(F)F)cc3N)CC2)c2ncc(N3CCN(C)CC3)cc2n1  remaining binding (cell-free assay, competition with immobilised ligand; 1 µM): 100%
CCN1CCN(Cc2ccc(C(=O)Nc3ccc(C)c(Oc4ccc5c(c4)CC(=O)N5)c3)cc2C(F)(F)F)CC1  remaining binding (binding, competition with immobilised ligand; 1 µM): 75%
N[C@@H]1CCN(c2nccc(-c3cnn4ncccc34)n2)C1  remaining binding (binding; 1 µM): 100%
c1cncc(-c2cccc(Nc3nccc(NC4CCCCC4)n3)c2)c1  remaining binding (binding, competition with immobilised ligand; 10 µM): 64%
CN(CCCC(F)(F)F)c1nccc(-c2cnn3ncccc23)n1  remaining binding (binding; 1 µM): 100%
CNC(=O)[C@@H]1CC[C@@H](n2c(-c3ccc4cnccc4c3)nc3ccc(C(=O)NCc4cccc(C(N)=O)c4)cc32)C1  remaining binding (binding, competition with immobilised ligand; 1 µM): 100%
O=C(c1ccc(Nc2nccc(-c3cc4ccccc4s3)n2)cc1)N1CCC(N2CCCC2)CC1  remaining binding (binding, competition with immobilised ligand; 1 µM): 8.8%
CC1CCCN1c1nccc(-c2cnn3ncccc23)n1 (stereo not shown)  remaining binding (binding; 1 µM): 100%
C[C@H](c1ccnc(Nc2nc3ccc(-c4cc(N(C)C)ncn4)cc3[nH]2)c1)N1CCN(C(=O)CC(F)(F)F)CC1  remaining binding (binding, competition with immobilised ligand; 0.1 µM): 100%
COc1cnc(Nc2cccc(S(N)(=O)=O)c2)nc1N1CCN(c2ccccc2)CC1  remaining binding (binding, competition with immobilised ligand; 1 µM): 100%
Nc1ncc2c(n1)-c1c([nH]c3ccc(C#CC4CC4)cc13)CCCC2  remaining binding (binding, competition with immobilised ligand; 1 µM): 96%
C[C@@H]1CCN(c2nccc(-c3cnn4ncccc34)n2)C1  remaining binding (binding; 1 µM): 99%
Cc1nc(Cc2cccc(C(F)(F)F)c2)sc1-c1ccc(C(N)=O)nc1  remaining binding (binding, competition with immobilised ligand; 1 µM): 92%
COc1ncc2cc3ccccc3nc2c1C#N  remaining binding (binding, competition with immobilised ligand; 5 µM): 90%
CN(C)c1ncc(F)c(-c2cnn3ncccc23)n1  remaining binding (binding; 1 µM): 89%
CN(C)C(=O)Cn1cc(-c2nc(C3(c4ccc(-c5cnc(N)nc5)cc4)CC3)no2)cn1  remaining binding (cell-free assay, competition with immobilised ligand; 1 µM): 100%
O=C(Nc1c[nH]nc1C(=O)NC1CCNCC1)c1cc(F)cc(F)c1  remaining binding (binding, competition with immobilised ligand; 1 µM): 89%
O=C1CCc2cc(Nc3cc(OC4CCOCC4)c([N+](=O)[O-])cc3Cl)ccc2N1  remaining binding (cell-free assay, competition with immobilised ligand; 1 µM): 92%
O=C(NCCCN1CCOCC1)c1ccc(Nc2ncc(Cl)c(-c3ccc(Cl)s3)n2)cc1  remaining binding (binding, competition with immobilised ligand; 1 µM): 19%
